{
  "source": "ChEMBL document CHEMBL1122652",
  "about": "“Intensely potent morpholinyl anthracyclines” (J Med Chem, 1984)",
  "note": "The source made the active and inactive calls. The rule behind the calls is not given here.",
  "data": [
    {"test_system": "Mus musculus", "assay": "Antitumor activity (treated/control) against mice bearing L1210 leukemia implanted ip on day 0, after treatment with single ip dose 0.025 mg/kg on day 1.", "assay_type": "functional", "settings": "route intraperitoneal", "in_short": "(§1)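 Mice tumour-implanted on day 0 as in the P388 ip screen. Dosing was iv for P388 (day 1), po for P388 (days 1, 5, 9), and ip for L1210 (day 1) and for B16 melanoma (days 1, 5, 9). Efficacy is T/C % of mean survival time of treated over control mice, at the optimum dose.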", "units": {"T/C": "%"}, "values": [
      {"smiles": "COc1cccc2c1C(=O)c1c(O)c3c(c(O)c1C2=O)C[C@@](O)(C(=O)CO)CC3OC1CC(N2CCOCC2C#N)C(O)C(C)O1", "note": "(stereo partly specified)", "T/C": 164}
    ]},
    {"test_system": "Mus musculus", "assay": "Antitumor activity against mice baering P388 leukemia (10e6 cells) implanted ip on day 0, after treatment with three ip doses (50 mg/kg) on day 5,9,13 when tumor became systemic.", "assay_type": "functional", "settings": "not given", "in_short": "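Mice implanted ip with 10^6 P388 leukemia cells on day 0, then dosed ip either once on day 1 or on days 5, 9 and 13 once the tumour was systemic. Efficacy is T/C, the mean survival time of treated over control mice, expressed as %. T/C > 120% counts as active. The optimum dose is reported.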", "units": {"T/C": "%"}, "values": [
      {"smiles": "COc1cccc2c1C(=N)c1c(O)c3c(c(O)c1C2=O)C[C@@](O)(C(O)CO)CC3OC1CC(N2CCOCC2)C(O)C(C)O1.Cl", "note": "(stereo partly specified)", "T/C": ">161"}
    ]},
    {"test_system": "Mus musculus", "assay": "Antitumor activity (treated/control) against mice bearing P388 leukemia implanted ip on day 0, after treatment with three po doses 0.1 mg/kg on days1,5,9 when the tumor had become systemic", "assay_type": "functional", "settings": "not given", "in_short": "as §1", "units": {"T/C": "%"}, "values": [
      {"smiles": "COc1cccc2c1C(=O)c1c(O)c3c(c(O)c1C2=O)C[C@@](O)(C(=O)CO)CC3OC1CC(N2CCOCC2C#N)C(O)C(C)O1", "note": "(stereo partly specified)", "T/C": ">158"}
    ]},
    {"test_system": "Mus musculus", "assay": "Antitumor activity (treated/control) against mice bearing P388 leukemia implanted ip on day 0, after treatment with single iv dose 0.05 mg/kg on day 1.", "assay_type": "functional", "settings": "not given", "in_short": "as §1", "units": {"T/C": "%"}, "values": [
      {"smiles": "COc1cccc2c1C(=O)c1c(O)c3c(c(O)c1C2=O)C[C@@](O)(C(=O)CO)CC3OC1CC(N2CCOCC2C#N)C(O)C(C)O1", "note": "(stereo partly specified)", "T/C": 152}
    ]},
    {"test_system": "Mus musculus", "assay": "Antitumor activity against mice bearing B16 melanoma implanted ip on day 0, after treatment with three ip doses 10 mg/kg on day 1,5,9 when tumor had become systemic.", "assay_type": "functional", "settings": "route intraperitoneal", "units": {"T/C": "%"}, "values": [
      {"smiles": "COc1cccc2c1C(=O)c1c(O)c3c(c(O)c1C2=O)C[C@@](O)(C(=O)CO)C[C@@H]3O[C@H]1C[C@H](N)[C@H](O)[C@H](C)O1.Cl", "note": "[DOXORUBICIN HYDROCHLORIDE]", "T/C": 278}
    ]},
    {"test_system": "Mus musculus", "assay": "Antitumor activity against mice baering P388 leukemia (10e6 cells) implanted ip on day 0, after treatment with single ip dose 7.5 mg/kg on day 1.", "assay_type": "functional", "settings": "route intraperitoneal", "units": {"T/C": "%"}, "values": [
      {"smiles": "COc1cccc2c1C(=O)c1c(O)c3c(c(O)c1C2=O)C[C@@](O)(C(=O)CO)C[C@@H]3O[C@H]1C[C@H](N)[C@H](O)[C@H](C)O1.Cl", "note": "[DOXORUBICIN HYDROCHLORIDE]", "T/C": 252}
    ]},
    {"test_system": "Calf thymus DNA", "assay": "Effect on thermal denaturation temperature (delta Tm) of helical DNA", "assay_type": "functional", "settings": "Bos taurus", "in_short": "(§2)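 Calf thymus DNA with drug at 5.2 X 10^-6 M in 0.01 M phosphate buffer pH 7 containing EDTA and 5% Me2SO. ΔTm is the thermal denaturation temperature of the DNA–drug complex minus that of DNA alone. Values <1 count as insignificant binding.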", "units": {"ΔTm": "°C"}, "values": [
      {"smiles": "COc1cccc2c1C(=O)c1c(O)c3c(c(O)c1C2=O)C[C@@](O)(C(=O)CO)CC3OC1CC(N2CCOCC2C#N)C(O)C(C)O1", "note": "(stereo partly specified)", "ΔTm": 8.7}
    ]},
    {"test_system": "Mus musculus", "assay": "Antitumor activity against mice bearing P388 leukemia implanted ip on day 0, after treatment with three po doses on day 1,5,9 when the tumor had become systemic; Inactive", "assay_type": "functional, organism-based", "settings": "not given", "values": [
      {"smiles": "COc1cccc2c1C(=O)c1c(O)c3c(c(O)c1C2=O)C[C@@](O)(C(=O)CO)C[C@@H]3O[C@H]1C[C@H](N)[C@H](O)[C@H](C)O1.Cl", "note": "[DOXORUBICIN HYDROCHLORIDE]", "T/C": "inactive"}
    ]},
    {"test_system": "Mus musculus", "assay": "Antitumor activity (treated/control) against mice bearing B16 melanoma implanted ip on day 0, after treatment with 3 ip doses 0.0063 mg/kg on day 1,5,9 when tumor had become systemic.", "assay_type": "functional", "settings": "route intraperitoneal", "in_short": "as §1", "units": {"T/C": "%"}, "values": [
      {"smiles": "COc1cccc2c1C(=O)c1c(O)c3c(c(O)c1C2=O)C[C@@](O)(C(=O)CO)CC3OC1CC(N2CCOCC2C#N)C(O)C(C)O1", "note": "(stereo partly specified)", "T/C": ">148"}
    ]},
    {"test_system": "Nucleic Acid", "assay": "Inhibition of [3H]uridine incorporation into proliferating L1210 cells.", "assay_type": "functional, cell-based", "settings": "Mus musculus", "in_short": "(§3)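 Actively growing L1210 cells in culture were exposed to drug, which was first dissolved in Me2SO and diluted to 1% Me2SO final. Incorporation of [3H]thymidine into DNA or [3H]uridine into RNA was measured. ED50 is the drug concentration giving 50% inhibition.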", "units": {"ED50": "µM"}, "values": [
      {"smiles": "COc1cccc2c1C(=O)c1c(O)c3c(c(O)c1C2=O)C[C@@](O)(C(=O)CO)CC3OC1CC(N2CCOCC2C#N)C(O)C(C)O1", "note": "(stereo partly specified)", "ED50": 0.00053},
      {"smiles": "COc1cccc2c1C(=O)c1c(O)c3c(c(O)c1C2=O)C[C@@](O)(C(=O)CO)C[C@@H]3O[C@H]1C[C@H](N)[C@H](O)[C@H](C)O1.Cl", "note": "[DOXORUBICIN HYDROCHLORIDE]", "ED50": 0.58},
      {"smiles": "COc1cccc2c1C(=N)c1c(O)c3c(c(O)c1C2=O)C[C@@](O)(C(O)CO)CC3OC1CC(N2CCOCC2)C(O)C(C)O1.Cl", "note": "(stereo partly specified)", "ED50": 24}
    ]},
    {"test_system": "Mus musculus", "assay": "Antitumor activity against mice bearing L1210 leukemia implanted ip on day 0, after treatment with single ip dose 10 mg/kg on day 1.", "assay_type": "functional", "settings": "route intraperitoneal", "units": {"T/C": "%"}, "values": [
      {"smiles": "COc1cccc2c1C(=O)c1c(O)c3c(c(O)c1C2=O)C[C@@](O)(C(=O)CO)C[C@@H]3O[C@H]1C[C@H](N)[C@H](O)[C@H](C)O1.Cl", "note": "[DOXORUBICIN HYDROCHLORIDE]", "T/C": 185}
    ]},
    {"test_system": "Nucleic Acid", "assay": "Inhibition of [3H]thymidine incorporation into proliferating L1210 cells.", "assay_type": "functional, cell-based", "settings": "Mus musculus", "in_short": "as §3", "units": {"ED50": "µM"}, "values": [
      {"smiles": "COc1cccc2c1C(=O)c1c(O)c3c(c(O)c1C2=O)C[C@@](O)(C(=O)CO)CC3OC1CC(N2CCOCC2C#N)C(O)C(C)O1", "note": "(stereo partly specified)", "ED50": 0.003},
      {"smiles": "COc1cccc2c1C(=O)c1c(O)c3c(c(O)c1C2=O)C[C@@](O)(C(=O)CO)C[C@@H]3O[C@H]1C[C@H](N)[C@H](O)[C@H](C)O1.Cl", "note": "[DOXORUBICIN HYDROCHLORIDE]", "ED50": 1.6},
      {"smiles": "COc1cccc2c1C(=N)c1c(O)c3c(c(O)c1C2=O)C[C@@](O)(C(O)CO)CC3OC1CC(N2CCOCC2)C(O)C(C)O1.Cl", "note": "(stereo partly specified)", "ED50": "> 100"}
    ]},
    {"test_system": "Mus musculus", "assay": "Antitumor activity against mice baering P388 leukemia (10e6 cells) implanted ip on day 0, after treatment with three ip doses (8 mg/kg) on day 5,9,13 when tumor became systemic.", "assay_type": "functional", "settings": "not given", "units": {"T/C": "%"}, "values": [
      {"smiles": "COc1cccc2c1C(=O)c1c(O)c3c(c(O)c1C2=O)C[C@@](O)(C(=O)CO)C[C@@H]3O[C@H]1C[C@H](N)[C@H](O)[C@H](C)O1.Cl", "note": "[DOXORUBICIN HYDROCHLORIDE]", "T/C": 160}
    ]},
    {"test_system": "not listed separately", "assay": "Partition coefficient (log P) was the log of ratio of concentration in octanol / water partitioned concentration in phosphate buffer at pH 7.4.", "assay_type": "physicochemical", "settings": "not given", "values": [
      {"smiles": "COc1cccc2c1C(=N)c1c(O)c3c(c(O)c1C2=O)C[C@@](O)(C(O)CO)CC3OC1CC(N2CCOCC2)C(O)C(C)O1.Cl", "note": "(stereo partly specified)", "logD": 1.43}
    ]},
    {"test_system": "Mus musculus", "assay": "Antitumor activity against mice bearing P388 leukemia implanted ip on day 0, after treatment with single iv dose 10 mg/kg on day 1.", "assay_type": "functional", "settings": "not given", "units": {"T/C": "%"}, "values": [
      {"smiles": "COc1cccc2c1C(=O)c1c(O)c3c(c(O)c1C2=O)C[C@@](O)(C(=O)CO)C[C@@H]3O[C@H]1C[C@H](N)[C@H](O)[C@H](C)O1.Cl", "note": "[DOXORUBICIN HYDROCHLORIDE]", "T/C": 178}
    ]},
    {"test_system": "Calf thymus DNA", "assay": "Change in thermal denaturation temperature of calf thymus DNA", "assay_type": "nucleic-acid assay", "settings": "Bos taurus", "in_short": "as §2", "units": {"ΔTm": "°C"}, "values": [
      {"smiles": "COc1cccc2c1C(=O)c1c(O)c3c(c(O)c1C2=O)C[C@@](O)(C(=O)CO)C[C@@H]3O[C@H]1C[C@H](N)[C@H](O)[C@H](C)O1.Cl", "note": "[DOXORUBICIN HYDROCHLORIDE]", "ΔTm": 12.8},
      {"smiles": "COc1cccc2c1C(=N)c1c(O)c3c(c(O)c1C2=O)C[C@@](O)(C(O)CO)CC3OC1CC(N2CCOCC2)C(O)C(C)O1.Cl", "note": "(stereo partly specified)", "ΔTm": 1.6}
    ]}
  ]
}
